# Test results from ChEMBL document CHEMBL3414463, “Discovery of potent and selective 8-fluorotriazolopyridine c-Met inhibitors” (J Med Chem, 2015).
# Columns and labels:
# [1] = AUC (0 to infinity) in Sprague-Dawley rat at 2 mg/kg, po; format: ADME, organism-based; design: time infinity, dose 2 mg/kg, route oral; conditions: plasma
# Procedure, shortened: (§1)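 Male Sprague-Dawley rats given 2.0 mg/kg orally in 2% (w/v) hydroxypropylmethylcellulose, 1% (w/v) Tween 80 in water, pH 2.2 (adjusted with HCl or MSA). Some inhibitors instead used 10% (v/v) dimethylacetamide in the same vehicle.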
# Liver microsome [2] = experiment: Stability in human liver microsomes assessed as compound turnover rate; format: ADME
# Liver microsome [3] = experiment: Stability in rat liver microsomes assessed as compound turnover rate; format: ADME
# Cytochrome P450 2D6 = Cytochrome P450 2D6 (Homo sapiens, UniProt P10635); experiment: Inhibition of CYP2D6 (unknown origin); format: ADME
# [4] = biological target: T1, Hepatocyte growth factor receptor (Homo sapiens, UniProt P08581); experiment: Inhibition of recombinant c-Met kinase domain (unknown origin) incubated for 30 mins using gastrin peptide substrate by HTRF assay
# Cytochrome P450 3A4 = Cytochrome P450 3A4 (Homo sapiens, UniProt P08684); experiment: Inhibition of CYP3A4 (unknown origin); format: ADME
# [5] = biological target: T1, Hepatocyte growth factor receptor; experiment: Inhibition of HGF-stimulated c-Met autophosphorylation in serum starved human PC3 cells pre-incubated for 1 hr followed by human recombinant HGF stimulation for 10 mins by quantitative electrochemiluminescence immunoassay; format: cell-based, PC-3
# Procedure, shortened: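 Serum-starved PC-3 cells (plated in high-glucose DMEM/10% FBS, then 16 h in low-glucose DMEM with 0.1% BSA) were treated with a 10-point inhibitor dilution for 1 h at 37 °C. Cells were then stimulated with 200 ng/mL recombinant human HGF for 10 min and lysed. Phospho-c-Met was captured with biotinylated anti-c-Met and 4G10 by electrochemiluminescence. IC50, n ≥ 2.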
# Liver microsome [6] = experiment: Drug metabolism in rat liver microsomes assessed as formation of (S)-2-(8-fluoro-6-(3-methylisoxazol-5-yl)-[1,2,4]triazolo[4,3-a]pyridin-3-yl)-2-(3-methoxyquinolin-6-yl)ethanol in presence of NADPH by LC-MS/MS method; format: ADME
# Procedure, shortened: (§2)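 Compound incubated with NADPH in mouse, rat, dog, monkey or human liver microsomes. Metabolites were identified by accurate mass spectrometry and MS/MS, and selected ion chromatograms were used to build metabolite profiles.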
# Liver microsome [7] = experiment: Drug metabolism in dog liver microsomes assessed as metabolite M3 in presence of NADPH by LC-MS/MS method; format: ADME, Canis lupus familiaris; procedure, shortened: as §2
# [8] = Drug metabolism in mouse liver microsomes assessed as metabolite M3 formation in presence of NADPH by LC-MS/MS method; format: ADME; procedure, shortened: as §2
# [9] = Drug metabolism in monkey liver microsomes assessed as formation of (S)-2-(8-fluoro-6-(3-methylisoxazol-5-yl)-[1,2,4]triazolo[4,3-a]pyridin-3-yl)-2-(3-methoxyquinolin-6-yl)ethanol in presence of NADPH by LC-MS/MS method; format: ADME, Macaca mulatta; conditions: rhesus monkey; procedure, shortened: as §2
# [10] = Drug metabolism in mouse liver microsomes assessed as formation of (S)-2-(8-fluoro-6-(3-methylisoxazol-5-yl)-[1,2,4]triazolo[4,3-a]pyridin-3-yl)-2-(3-methoxyquinolin-6-yl)ethanol formation in presence of NADPH by LC-MS/MS method; format: ADME; procedure, shortened: as §2
# [11] = Drug metabolism in mouse liver microsomes assessed as formation of (S)-6-(1-(8-fluoro-6-(3-methylisoxazol-5-yl)-[1,2,4]triazolo[4,3-a]pyridin-3-yl)ethyl)quinolin-3-ol in presence of NADPH by LC-MS/MS method; format: ADME; procedure, shortened: as §2
# [12] = Drug metabolism in mouse liver microsomes assessed as formation of (S)-(5-(8-fluoro-3-(1-(3-methoxyquinolin-6-yl)ethyl)-[1,2,4]triazolo[4,3-a]pyridin-6-yl)isoxazol-3-yl)methanol in presence of NADPH by LC-MS/MS method; format: ADME; procedure, shortened: as §2
# Liver microsome [13] = experiment: Drug metabolism in dog liver microsomes assessed as formation of (S)-2-(8-fluoro-6-(3-methylisoxazol-5-yl)-[1,2,4]triazolo[4,3-a]pyridin-3-yl)-2-(3-methoxyquinolin-6-yl)ethanol in presence of NADPH by LC-MS/MS method; format: ADME, Canis lupus familiaris; procedure, shortened: as §2
# Liver microsome [14] = experiment: Drug metabolism in rat liver microsomes assessed as formation of (S)-(5-(8-fluoro-3-(1-(3-methoxyquinolin-6-yl)ethyl)-[1,2,4]triazolo[4,3-a]pyridin-6-yl)isoxazol-3-yl)methanol in presence of NADPH by LC-MS/MS method; format: ADME; procedure, shortened: as §2
# [15] = Volume of distribution at steady state in Sprague-Dawley rat at 0.25 mg/kg, iv; format: ADME, organism-based; design: dose 0.25 mg/kg, route intravenous; conditions: in vivo, read-out: Vdss
# Procedure, shortened: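 Male Sprague-Dawley rats were given a single IV dose of 0.25 mg/kg. The vehicle was DMSO, or for some compounds 20% (w/v) hydroxypropyl β-cyclodextrin in water adjusted to pH 3.5 with MSA. NC marks cases where the terminal disposition rate constant could not be characterized for lack of slope.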
# Liver microsome [16] = experiment: Unbound clearance rat liver microsomes at 1 uM in presence of NADPH by LC-MS/MS method; format: ADME
# Procedure, shortened: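 Aliquots were taken at 0, 10, 20, 30 and 40 min, quenched with an equal volume of acetonitrile, centrifuged and analysed by LC/MS/MS.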
# Liver microsome [17] = experiment: Drug metabolism in dog liver microsomes assessed as formation of (S)-6-(1-(8-fluoro-6-(3-methylisoxazol-5-yl)-[1,2,4]triazolo[4,3-a]pyridin-3-yl)ethyl)quinolin-3-ol in presence of NADPH by LC-MS/MS method; format: ADME, Canis lupus familiaris; procedure, shortened: as §2
# [18] = AUC (0 to infinity) in Sprague-Dawley rat at 0.25 mg/kg, iv; format: ADME, organism-based, Plasma; design: dose 0.25 mg/kg, route intravenous, time infinity; conditions: Sprague-Dawley, plasma
# Liver microsome [19] = experiment: Drug metabolism in human liver microsomes assessed as formation of (S)-2-(8-fluoro-6-(3-methylisoxazol-5-yl)-[1,2,4]triazolo[4,3-a]pyridin-3-yl)-2-(3-methoxyquinolin-6-yl)ethanol in presence of NADPH by LC-MS/MS method; format: ADME; procedure, shortened: as §2
# Liver microsome [20] = experiment: Drug metabolism in rat liver microsomes assessed as metabolite M3 formation in presence of NADPH by LC-MS/MS method; format: ADME; procedure, shortened: as §2
# [21] = Oral bioavailability in Sprague-Dawley rat at 2 mg/kg; format: ADME, organism-based; conditions: in vivo; procedure, shortened: as §1
# Liver microsome [22] = experiment: Drug metabolism in rat liver microsomes assessed as formation of (S)-6-(1-(8-fluoro-6-(3-methylisoxazol-5-yl)-[1,2,4]triazolo[4,3-a]pyridin-3-yl)ethyl)quinolin-3-ol in presence of NADPH by LC-MS/MS method; format: ADME; procedure, shortened: as §2
# [23] = Clearance in Sprague-Dawley rat at 0.25 mg/kg, iv; format: ADME, organism-based; design: dose 0.25 mg/kg, route intravenous; conditions: Sprague-Dawley, in vivo
# [24] = Half life in Sprague-Dawley rat at 0.25 mg/kg, iv; format: ADME, organism-based; design: dose 0.25 mg/kg, route intravenous; conditions: in vivo
# Liver microsome [25] = experiment: Drug metabolism in dog liver microsomes assessed as formation of (S)-(5-(8-fluoro-3-(1-(3-methoxyquinolin-6-yl)ethyl)-[1,2,4]triazolo[4,3-a]pyridin-6-yl)isoxazol-3-yl)methanol in presence of NADPH by LC-MS/MS method; format: ADME, Canis lupus familiaris; procedure, shortened: as §2
# T1 sequence (P08581 whole entry, the tested form may be a part): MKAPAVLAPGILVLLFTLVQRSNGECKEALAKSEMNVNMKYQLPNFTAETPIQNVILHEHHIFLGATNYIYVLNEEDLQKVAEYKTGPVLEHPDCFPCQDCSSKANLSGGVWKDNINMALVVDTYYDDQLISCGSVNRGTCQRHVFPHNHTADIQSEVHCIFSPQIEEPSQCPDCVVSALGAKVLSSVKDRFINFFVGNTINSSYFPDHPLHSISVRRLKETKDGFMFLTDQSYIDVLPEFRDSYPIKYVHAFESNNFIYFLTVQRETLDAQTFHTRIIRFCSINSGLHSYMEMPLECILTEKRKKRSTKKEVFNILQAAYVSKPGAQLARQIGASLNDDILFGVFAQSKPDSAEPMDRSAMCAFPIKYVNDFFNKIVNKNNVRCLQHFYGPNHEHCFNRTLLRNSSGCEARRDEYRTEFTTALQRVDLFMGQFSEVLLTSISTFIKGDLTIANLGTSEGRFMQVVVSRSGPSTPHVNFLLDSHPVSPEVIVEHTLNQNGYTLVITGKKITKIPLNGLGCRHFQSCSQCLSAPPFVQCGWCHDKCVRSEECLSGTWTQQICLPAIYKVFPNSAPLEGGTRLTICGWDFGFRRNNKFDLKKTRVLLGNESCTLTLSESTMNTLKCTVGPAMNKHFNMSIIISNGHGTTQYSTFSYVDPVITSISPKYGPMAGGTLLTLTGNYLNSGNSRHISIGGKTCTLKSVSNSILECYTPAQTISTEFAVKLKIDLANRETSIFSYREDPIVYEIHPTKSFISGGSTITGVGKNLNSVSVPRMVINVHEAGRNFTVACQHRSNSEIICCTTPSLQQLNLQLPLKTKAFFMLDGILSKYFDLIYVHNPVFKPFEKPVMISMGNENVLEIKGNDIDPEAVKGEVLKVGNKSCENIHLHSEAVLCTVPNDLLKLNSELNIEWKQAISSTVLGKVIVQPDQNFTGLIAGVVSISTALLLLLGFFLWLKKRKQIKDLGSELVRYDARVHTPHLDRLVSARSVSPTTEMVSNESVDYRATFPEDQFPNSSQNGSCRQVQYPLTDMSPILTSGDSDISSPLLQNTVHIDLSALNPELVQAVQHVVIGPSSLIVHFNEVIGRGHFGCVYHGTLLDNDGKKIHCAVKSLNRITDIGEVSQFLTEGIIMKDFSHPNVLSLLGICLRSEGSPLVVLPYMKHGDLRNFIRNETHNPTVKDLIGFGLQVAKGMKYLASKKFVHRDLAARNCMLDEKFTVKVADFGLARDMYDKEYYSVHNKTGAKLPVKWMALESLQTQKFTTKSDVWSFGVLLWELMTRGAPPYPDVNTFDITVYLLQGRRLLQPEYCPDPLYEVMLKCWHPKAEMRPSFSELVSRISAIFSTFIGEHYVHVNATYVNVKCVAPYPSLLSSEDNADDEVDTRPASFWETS
# Chain of Cytochrome P450 3A4 (P08684 whole entry): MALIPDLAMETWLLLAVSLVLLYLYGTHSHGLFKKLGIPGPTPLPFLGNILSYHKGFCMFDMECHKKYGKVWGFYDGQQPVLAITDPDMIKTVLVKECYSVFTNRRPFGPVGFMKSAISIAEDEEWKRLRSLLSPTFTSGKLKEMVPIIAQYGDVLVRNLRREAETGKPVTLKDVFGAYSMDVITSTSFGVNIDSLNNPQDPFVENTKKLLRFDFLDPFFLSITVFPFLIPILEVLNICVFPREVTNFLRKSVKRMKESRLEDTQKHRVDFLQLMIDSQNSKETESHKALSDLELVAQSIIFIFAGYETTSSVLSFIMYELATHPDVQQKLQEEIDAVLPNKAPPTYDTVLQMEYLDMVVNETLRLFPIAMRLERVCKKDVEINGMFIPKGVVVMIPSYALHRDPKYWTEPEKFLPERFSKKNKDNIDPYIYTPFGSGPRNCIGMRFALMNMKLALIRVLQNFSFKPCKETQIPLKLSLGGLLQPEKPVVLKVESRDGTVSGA
# Chain of Cytochrome P450 2D6 (P10635 whole entry, the tested form may be a part): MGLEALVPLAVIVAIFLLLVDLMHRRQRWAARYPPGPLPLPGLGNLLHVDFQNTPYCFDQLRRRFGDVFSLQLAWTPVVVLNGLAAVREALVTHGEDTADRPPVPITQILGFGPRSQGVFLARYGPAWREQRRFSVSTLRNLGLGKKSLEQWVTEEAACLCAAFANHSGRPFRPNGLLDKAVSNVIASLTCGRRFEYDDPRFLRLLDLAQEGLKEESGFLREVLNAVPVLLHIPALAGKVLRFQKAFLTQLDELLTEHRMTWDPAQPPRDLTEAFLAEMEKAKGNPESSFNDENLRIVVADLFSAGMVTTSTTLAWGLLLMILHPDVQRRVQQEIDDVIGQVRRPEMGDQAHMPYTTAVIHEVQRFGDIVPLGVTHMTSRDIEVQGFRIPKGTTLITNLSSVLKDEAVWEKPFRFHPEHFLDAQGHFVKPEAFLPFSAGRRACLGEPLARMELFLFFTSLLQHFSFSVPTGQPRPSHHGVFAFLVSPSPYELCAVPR
smiles,measurement,setting,value
COc1cnc2ccc(C(F)(F)c3nnc4c(F)cc(-c5cnn(C)c5)cn34)cc2c1,AUC(0-inf),[1],> 386 µM·h
same,Stability,Liver microsome [2],Stable
same,Stability,Liver microsome [3],Stable
same,inhibition (INH),Cytochrome P450 2D6,Not Active
same,IC50,[4],12 nM
same,inhibition (INH),Cytochrome P450 3A4,Not Active
same,IC50,[5],13 nM
COc1cnc2ccc([C@H](C)c3nnc4c(F)cc(-c5cc(C)no5)cn34)cc2c1,Drug metabolism,Liver microsome [6],metabolite_notdetected
same,Drug metabolism,Liver microsome [7],metabolite_detected
same,Drug metabolism,[8],metabolite_detected
same,Drug metabolism,[9],metabolite_detected
same,Drug metabolism,[10],metabolite_notdetected
same,Drug metabolism,[11],metabolite_detected
same,Drug metabolism,[12],metabolite_detected
same,Drug metabolism,Liver microsome [13],metabolite_notdetected
same,Drug metabolism,Liver microsome [14],metabolite_detected
same,Vd,[15],0.18 L/kg
same,CL free,Liver microsome [16],233 mL/min/kg
same,Drug metabolism,Liver microsome [17],metabolite_detected
same,IC50,[4],2 nM
same,AUC(0-inf),[18],9 µM·h
same,Drug metabolism,Liver microsome [19],metabolite_detected
same,IC50,[5],6 nM
same,Drug metabolism,Liver microsome [20],metabolite_detected
same,bioavailability,[21],42%
same,Drug metabolism,Liver microsome [22],metabolite_detected
same,clearance,[23],1.5 mL/min/kg
same,half-life,[24],2.5 h
same,Drug metabolism,Liver microsome [25],metabolite_detected
